Measurements taken from ChEMBL document CHEMBL4330182, “Advance of Seriniquinone Analogues as Melanoma Agents” (ACS Med Chem Lett, 2019).
Values after ≈ are worked out from the molar mass of the structure shown. Active and inactive are the calls of the source. The calls are words filed in the database; no cut-off is given here.

Tested on: HCT-116
Assay: Cytotoxicity against human HCT116 cells after 72 hrs by MTT assay
Format: functional, cell-based
Settings: HCT-116, 72 h
For `O=c1c2ccccc2c(=O)c2c1[nH]c1c(=O)c3ccccc3c(=O)c12`, the IC50 was 4.24 µM. In the case of `O=c1c2ccccc2c(=O)c2c1sc1c(=O)c3ccc(O)cc3c(=O)c12`, the IC50 is reported as 1.45 µM. `O=c1c2ccccc2c(=O)c2c1sc1c(=O)c3ccccc3c(=O)c12` showed an IC50 of 1.29 µM. Work on `CCCCNC(=O)Oc1ccc2c(=O)c3sc4c(=O)c5ccccc5c(=O)c4c3c(=O)c2c1` yielded an IC50 of 0.75 µM. For `O=c1c2ccccc2c(=O)c2c1oc1c(=O)c3ccccc3c(=O)c12`, the IC50 was 4.08 µM. Work on `O=c1c2ccccc2c(=O)c2c1sc1c(=O)c3ncccc3c(=O)c12` yielded an IC50 of 0.54 µM. With `COc1ccc2c(=O)c3sc4c(=O)c5ccccc5c(=O)c4c3c(=O)c2c1` the IC50 was 8.16 µM.

Tested on: not listed separately
Assay: Stability of the compound at 23 degC for 3 months at solid state
Format: physicochemical
Settings: 2191.5 h
For `O=c1c2ccccc2c(=O)c2c1sc1c(=O)c3ccc(O)cc3c(=O)c12`, the Stability was “Stable”. For `CCCCNC(=O)Oc1ccc2c(=O)c3sc4c(=O)c5ccccc5c(=O)c4c3c(=O)c2c1`, the Stability was “Stable”. With `COc1ccc2c(=O)c3sc4c(=O)c5ccccc5c(=O)c4c3c(=O)c2c1` the Stability was “Stable”.

Tested on: not listed separately
Assay: Stability of the compound in pH 7.2 PBS buffer at 37 degC for 48 hrs by NMR analysis
Format: physicochemical
Settings: pH 7.2, 48 h
For `O=c1c2ccccc2c(=O)c2c1sc1c(=O)c3ccc(O)cc3c(=O)c12`, the Stability was “Stable”. With `COc1ccc2c(=O)c3sc4c(=O)c5ccccc5c(=O)c4c3c(=O)c2c1` the Stability was “Stable”.

Tested on: SK-MEL-28
Assay: Induction of DCD mRNA expression in human SK-MEL-28 cells at 30 to 100 nM after 24 hrs by RT-qPCR method
Format: functional, cell-based
Settings: not given
In the case of `O=c1c2ccccc2c(=O)c2c1sc1c(=O)c3ccc(O)cc3c(=O)c12`, the Activity is reported as “Active”. For `O=c1c2ccccc2c(=O)c2c1sc1c(=O)c3ccccc3c(=O)c12`, the Activity was “Active”. In the case of `CCCCNC(=O)Oc1ccc2c(=O)c3sc4c(=O)c5ccccc5c(=O)c4c3c(=O)c2c1`, the Activity is reported as “Active”.

Tested on: Calf thymus DNA
Assay: Binding affinity to calf thymus DNA at 60 uM by fluorescence spectral analysis
Format: nucleic-acid assay
Settings: Bos taurus
Summary of the method: (§1)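 Fluorescence emission spectra recorded while calf thymus DNA was titrated into the compound solution. […] Binding was judged by attenuation (quench) of emission on DNA addition.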
In the case of `O=c1c2ccccc2c(=O)c2c1sc1c(=O)c3ccccc3c(=O)c12`, the Activity is reported as “inactive”. With `CCCCNC(=O)Oc1ccc2c(=O)c3sc4c(=O)c5ccccc5c(=O)c4c3c(=O)c2c1` the Activity was “inactive”.

Tested on: Calf thymus DNA
Assay: Binding affinity to calf thymus DNA at 20 uM by fluorescence spectral analysis
Format: nucleic-acid assay
Settings: Bos taurus
Summary of the method: as §1
With `COc1cccc2c1C(=O)c1c(O)c3c(c(O)c1C2=O)C[C@@](O)(C(=O)CO)C[C@@H]3O[C@H]1C[C@H](N)[C@H](O)[C@H](C)O1` [DOXORUBICIN] the Activity was “Active”.

Tested on: not listed separately
Assay: Drug metabolism in aqueous media assessed as 2-hydroxydinaphtho[2,3-b:2',3'-d]thiophene-5,7,12,13-tetraone formation by NMR analysis
Settings: not given
Summary of the method: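 DMSO stocks of the carbamate at 1.0 or 0.5 mg/mL were diluted 20-fold into PBS pH 7.2. Samples were held 24 h at 23 °C, and hydrolytic release of the phenol (purple salt) was monitored.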
In the case of `CCCCNC(=O)Oc1ccc2c(=O)c3sc4c(=O)c5ccccc5c(=O)c4c3c(=O)c2c1`, the Drug metabolism is reported as “Metabolite detected”.

Tested on: Malme-3M
Assay: Induction of DCD mRNA expression in human MALME-3M cells at 30 to 100 nM after 24 hrs by RT-qPCR method
Format: functional, cell-based
Settings: not given
With `O=c1c2ccccc2c(=O)c2c1sc1c(=O)c3ccc(O)cc3c(=O)c12` the Activity was “Active”. In the case of `O=c1c2ccccc2c(=O)c2c1sc1c(=O)c3ccccc3c(=O)c12`, the Activity is reported as “Active”. In the case of `CCCCNC(=O)Oc1ccc2c(=O)c3sc4c(=O)c5ccccc5c(=O)c4c3c(=O)c2c1`, the Activity is reported as “Active”.

Tested on: not listed separately
Assay: Solubility of the compound in pH 7.2 solution
Format: physicochemical
Settings: buffer
Summary of the method: (§2)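 Solubility S was determined in buffer at pH 6.5 for the parent series and regioisomer mixtures, and at pH 7.2 for the phenol/carbamate series.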
With `O=c1c2ccccc2c(=O)c2c1sc1c(=O)c3ccc(O)cc3c(=O)c12` the solubility was 0.4 µM (≈ 0.144 µg/mL). Work on `CCCCNC(=O)Oc1ccc2c(=O)c3sc4c(=O)c5ccccc5c(=O)c4c3c(=O)c2c1` yielded a solubility of 24.6 µM (≈ 11.3 µg/mL). With `COc1ccc2c(=O)c3sc4c(=O)c5ccccc5c(=O)c4c3c(=O)c2c1` the solubility was 8.2 µM (≈ 3.07 µg/mL).

Tested on: not listed separately
Assay: Stability of the compound in pH 7.2 PBS buffer at 23 degC for 1 month by NMR analysis
Format: physicochemical
Settings: pH 7.2, 730.5 h
Summary of the method: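 Purity was followed by NMR in PBS pH 7.2 for 1 month at 23 °C, and in cell culture medium at 37 °C for 48 h (limit of testing).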
In the case of `O=c1c2ccccc2c(=O)c2c1sc1c(=O)c3ccc(O)cc3c(=O)c12`, the Stability is reported as “Stable”. With `COc1ccc2c(=O)c3sc4c(=O)c5ccccc5c(=O)c4c3c(=O)c2c1` the Stability was “Stable”.

Tested on: not listed separately
Assay: Solubility of the compound in pH 6.5 solution
Format: physicochemical
Settings: buffer
Summary of the method: as §2
Compound `O=c1c2ccccc2c(=O)c2c1[nH]c1c(=O)c3ccccc3c(=O)c12` has a solubility of 0.4 µM (≈ 0.131 µg/mL). `O=c1c2ccccc2c(=O)c2c1sc1c(=O)c3ccccc3c(=O)c12` gave a solubility of 0.06 µM (≈ 0.0207 µg/mL). Work on `O=c1c2ccccc2c(=O)c2c1oc1c(=O)c3ccccc3c(=O)c12` yielded a solubility of 0.09 µM (≈ 0.0295 µg/mL). For `O=c1c2ccccc2c(=O)c2c1sc1c(=O)c3ncccc3c(=O)c12`, the solubility was 0.5 µM (≈ 0.173 µg/mL).

Tested on: HCT-116
Assay: Induction of oxidative stress in human HCT116 cells at 100 uM after 1 hr by CellROX green/NucBlue staining based confocal microscopic method
Format: cell-based
Settings: hct-116, 1 h
Summary of the method: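 HCT-116 cells were stained with CellROX Green for reactive oxygen species and counterstained with NucBlue for nuclei. Imaging was by confocal microscopy, scoring green fluorescent mitochondria as the oxidative-stress read-out.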
In the case of `CCCCNC(=O)Oc1ccc2c(=O)c3sc4c(=O)c5ccccc5c(=O)c4c3c(=O)c2c1`, the Activity is reported as “Non-Toxic”.

Tested on: Malme-3M
Assay: Cytotoxicity against human MALME-3M cells after 72 hrs by MTT assay
Format: functional, cell-based
Settings: not given
`O=c1c2ccccc2c(=O)c2c1[nH]c1c(=O)c3ccccc3c(=O)c12` showed an IC50 of 2.03 µM. For `O=c1c2ccccc2c(=O)c2c1sc1c(=O)c3ccc(O)cc3c(=O)c12`, the IC50 was 0.22 µM. For `O=c1c2ccccc2c(=O)c2c1sc1c(=O)c3ccccc3c(=O)c12`, the IC50 was 0.05 µM. With `CCCCNC(=O)Oc1ccc2c(=O)c3sc4c(=O)c5ccccc5c(=O)c4c3c(=O)c2c1` the IC50 was 0.06 µM. With `O=c1c2ccccc2c(=O)c2c1oc1c(=O)c3ccccc3c(=O)c12` the IC50 was 1.11 µM. With `O=c1c2ccccc2c(=O)c2c1sc1c(=O)c3ncccc3c(=O)c12` the IC50 was 0.1 µM. Work on `COc1ccc2c(=O)c3sc4c(=O)c5ccccc5c(=O)c4c3c(=O)c2c1` yielded an IC50 of 0.06 µM. Work on `COc1cccc2c1C(=O)c1c(O)c3c(c(O)c1C2=O)C[C@@](O)(C(=O)CO)C[C@@H]3O[C@H]1C[C@H](N)[C@H](O)[C@H](C)O1` [DOXORUBICIN] yielded an IC50 of 0.5 µM.

Tested on: HCT-116
Assay: Induction of DCD mRNA expression in human HCT116 cells at 1 to 10 uM after 24 hrs by RT-qPCR method
Format: functional, cell-based
Settings: not given
With `O=c1c2ccccc2c(=O)c2c1sc1c(=O)c3ccc(O)cc3c(=O)c12` the Activity was “Active”. For `O=c1c2ccccc2c(=O)c2c1sc1c(=O)c3ccccc3c(=O)c12`, the Activity was “Active”. In the case of `CCCCNC(=O)Oc1ccc2c(=O)c3sc4c(=O)c5ccccc5c(=O)c4c3c(=O)c2c1`, the Activity is reported as “Active”.

Tested on: SK-MEL-28
Assay: Cytotoxicity against human SK-MEL-28 cells after 72 hrs by MTT assay
Format: functional, cell-based
Settings: SK-MEL-28, 72 h
`O=c1c2ccccc2c(=O)c2c1[nH]c1c(=O)c3ccccc3c(=O)c12` showed an IC50 of 4.3 µM. With `O=c1c2ccccc2c(=O)c2c1sc1c(=O)c3ccc(O)cc3c(=O)c12` the IC50 was 0.33 µM. Work on `O=c1c2ccccc2c(=O)c2c1sc1c(=O)c3ccccc3c(=O)c12` yielded an IC50 of 0.36 µM. `CCCCNC(=O)Oc1ccc2c(=O)c3sc4c(=O)c5ccccc5c(=O)c4c3c(=O)c2c1` showed an IC50 of 1.8 µM. Work on `O=c1c2ccccc2c(=O)c2c1oc1c(=O)c3ccccc3c(=O)c12` yielded an IC50 of 3.47 µM. `O=c1c2ccccc2c(=O)c2c1sc1c(=O)c3ncccc3c(=O)c12` gave an IC50 of 2.15 µM. `COc1ccc2c(=O)c3sc4c(=O)c5ccccc5c(=O)c4c3c(=O)c2c1` showed an IC50 of 7 µM. In the case of `COc1cccc2c1C(=O)c1c(O)c3c(c(O)c1C2=O)C[C@@](O)(C(=O)CO)C[C@@H]3O[C@H]1C[C@H](N)[C@H](O)[C@H](C)O1` [DOXORUBICIN], the IC50 is reported as 3 µM.
